Data from PubChem BioAssay.
Inconclusive results are not listed.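 The calls were made as follows, unless noted: active = RAM network inhibition above 8.4% in each of two replicates, 3 SD over the compound average; inconclusive = above 8.4% inhibition in only one replicate; inactive = 8.4% inhibition or less in each replicate.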

Key:
[1] = S. cerevisiae growth inhibition in permissive medium (OD615), pilot counter-assay for S. cerevisiae lifespan shortening project, permissive growth control (AID 705;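 active = growth inhibition above 25% in both replicates, a cutoff set 3 SD above the mean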); settings: OD615, 24 h, at 10 µM, active compounds read high
Method in brief: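 Test system: Saccharomyces cerevisiae strain carrying genetically modified DeaD replicative-lifespan system; buffer or medium: SC raffinose/galactose permissive medium; dosing: one dose 10 µM, DMSO 0.25% final; times: 24 h exposure, 30 °C; measured by: OD at 615 nm; read-out basis: growth inhibition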

[2] = S. cerevisiae growth inhibition in restrictive medium, OD615, pilot screen, restrictive growth control, yeast lifespan reduction project (AID 706;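 active = growth inhibition above a set limit, 3 SD over mean compound inhibition, in both replicates, cut at about 43% in these data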;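 also: modified DeaD lifespan yeast strain shifted to restrictive glucose medium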); settings: OD615, 48 h, at 10 µM, active compounds read high
Method in brief: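 material = engineered S. cerevisiae DeaD strain | buffer or medium = glucose-based CSMM-D restrictive medium | dosing = one concentration, 10 µM final, 0.25% DMSO | schedule = 4 h pre-growth plus 48 h compound exposure, 30 °C | detection = OD615 absorbance reading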

[3] = doxorubicin toxicity protection in MRP-1 cells – H69AR cells, CellTiter-Glo, duplicate, MRP-1 activator project, pilot screen (AID 807;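 active = viability increase at or above a cutoff of the median across tested compounds plus 3 SD, cut at about 8.5% in these data, passing the limit was not always enough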;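 also: compound pretreatment 18-22 h then 72 h combined with doxorubicin; 0% = doxorubicin alone and 100% = vehicle without doxorubicin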); settings: H69AR viability with doxorubicin, CellTiter-Glo luminescence; at 10 µM; active compounds read high
[4] = viability of HCT116 without oncogenic beta-catenin – human colon tumor cells, pilot screen (AID 823;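 active = cell viability at or below a set limit in both duplicate runs, the limit being the all-compound median minus 4 SD, cut at about 23% in these data, passing the limit was not always enough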;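 also: 0% = wells killed by 20 µM Hyamine and 100% = untreated DMSO cell wells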); settings: HCT116 beta-catenin knockout viability, CellTiter-Glo, 60 h; at 10 µM; active compounds read low
[5] = viability of PTEN-null HCT116 cells – cell-based, HCT116 clonal line, CellTiter-Glo, pilot screen (AID 824;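 active = viability at or below 27.92% in each of two runs, the all-compound median minus 4 SD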;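 also: 0% = 20 µM Hyamine control and 100% = vehicle cell control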); settings: HCT116 PTEN-deleted viability, 60 h, at 10 µM, active compounds read low
[6] = RAM pathway blockade in budding yeast – dse1pr::URA3 reporter, 5-FOA selection, pilot screen (AID 869;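 active = inhibition over a set limit, the all-compound mean plus 3 SD, in both replicate runs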;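 also: 0% = DMSO wells with no growth and 100% = 10 µM 1-NA-PP1 with full growth; RAM network block rescues cells from 5-FOA so hits raise OD615 growth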); settings: S. cerevisiae dse1pr::URA3 5-FOA growth, OD615, 2 d; at 10 µM; active compounds read high; strain carries analog-sensitive mutant Cbk1 kinase
[7] = RAM signaling pathway blockade in yeast – S. cerevisiae, Pdr1DBD-CYC8 efflux-inhibited sensitized strain, primary screen (AID 1298);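 also: 0% = DMSO untreated cells without growth and 100% = 10 µM 1-NA-PP1 full growth; higher means more yeast growth rescued from 5-FOA killing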; settings: S. cerevisiae cbk1-as DSE1-URA3 strain, 5-FOA growth OD615, 2 d; at 50 µM; active compounds read high

O=C(Nc1nc(-c2cc3ccccc3oc2=O)cs1)c1ccco1
inactive: growth inhibition [1] -17.5% | growth inhibition [2] -10.9% | viability increase [3] -1.98% | viability [4] 102% | viability [5] 100% | inhibition [6] 1.57% | RAM network inhibition [7] 3.32%

OC(C#CCN1CCCC1)c1ccccc1 (configuration not stated)
inactive: growth inhibition [1] -1.08% | growth inhibition [2] -5.8% | viability increase [3] -0.22% | viability [4] 91.6% | viability [5] 98.8% | inhibition [6] 0.7% | RAM network inhibition [7] -0.43%

Cn1c2c(c(=O)n(C)c1=O)C(c1cc3c(cc1Br)OCO3)CC(=O)N2 (configuration not stated)
inactive: growth inhibition [1] -4.86% | growth inhibition [2] -4.15% | viability increase [3] -0.66% | viability [4] 105% | viability [5] 99% | inhibition [6] -0.625% | RAM network inhibition [7] 4.1%

CCCn1cnc2cc(NCc3ccccn3)ccc21
inactive: growth inhibition [1] -5.07% | growth inhibition [2] 8.03% | viability increase [3] -2.58% | viability [4] 98.5% | viability [5] 100% | inhibition [6] 2.06% | RAM network inhibition [7] -2.3%

COc1ccc(N=CC2=C(O)CC(C)(C)CC2=O)cc1
inactive: growth inhibition [1] 6.45% | growth inhibition [2] -2.8% | viability increase [3] -3.24% | viability [4] 97.5% | viability [5] 101% | inhibition [6] 0.71% | RAM network inhibition [7] 1.73%

COC(=O)c1sc(NC(=O)C2CCCCC2C(=O)O)c(C(=O)OC)c1C (configuration not stated)
inactive: growth inhibition [1] -5.95% | growth inhibition [2] 0.13% | viability increase [3] -2.78% | viability [4] 104% | viability [5] 94.6% | inhibition [6] 2.49% | RAM network inhibition [7] 6.27%

COc1ccc(CC(=O)c2ccc(O)cc2O)cc1OC
inactive: growth inhibition [1] -6.46% | growth inhibition [2] -7.7% | viability increase [3] -3.53% | viability [4] 95.6% | viability [5] 89.2% | inhibition [6] 1.26% | RAM network inhibition [7] 2.27%

CCOC(=O)NC(Nc1ncccn1)(C(F)(F)F)C(F)(F)F
inactive: growth inhibition [1] 0.98% | growth inhibition [2] -5.49% | viability increase [3] -3.34% | viability [4] 94.4% | viability [5] 97.5% | inhibition [6] 1.17% | RAM network inhibition [7] 0.47%

COc1ccc(OC)c(NC(=O)Nc2ccccc2C)c1
inactive: growth inhibition [1] -3.12% | growth inhibition [2] -16.3% | viability increase [3] -3.16% | viability [4] 102% | viability [5] 95.9% | inhibition [6] 1.13% | RAM network inhibition [7] 1.79%

CCN(CC)Cc1c(O)ccc2c(-c3ccccc3)cc(=O)oc12
inactive: growth inhibition [1] -5.29% | growth inhibition [2] -1.64% | viability increase [3] -1.73% | viability [4] 94.3% | viability [5] 94.7% | inhibition [6] 1.23% | RAM network inhibition [7] 1.08%

O=C(Cn1c(S(=O)(=O)Cc2ccccc2)nc2ccccc21)N1CCCCC1
inactive: growth inhibition [1] -5.32% | growth inhibition [2] 2.88% | viability increase [3] -6.5% | viability [4] 107% | viability [5] 99.3% | inhibition [6] -0.04% | RAM network inhibition [7] 3.73%

CC(=O)N1CCc2c(sc(NC(=O)c3ccc4c(c3)OCCO4)c2C#N)C1
inactive: growth inhibition [1] -0.37% | growth inhibition [2] -8.73% | viability increase [3] -6.36% | viability [4] 35% | viability [5] 35.4% | inhibition [6] 2.62% | RAM network inhibition [7] 4.02%

Cc1cc(Nc2cc(F)ccc2C)n2nc(C)nc2n1
inactive: growth inhibition [1] -12.4% | growth inhibition [2] -7.35% | viability increase [3] -2.3% | viability [4] 105% | viability [5] 95% | inhibition [6] 1.03% | RAM network inhibition [7] 6.29%

CC(CCc1ccco1)NC(=O)Cn1ncc2c(=O)oc3ccccc3c21 (configuration not stated)
inactive: growth inhibition [1] -15.7% | growth inhibition [2] -12.5% | viability increase [3] -3.03% | viability [4] 105% | viability [5] 93.7% | inhibition [6] 1.96% | RAM network inhibition [7] 5.79%

O=C(CCCn1c(=O)[nH]c2ccccc2c1=O)N1CCN(c2ccccn2)CC1
inactive: growth inhibition [1] -3.37% | growth inhibition [2] -16.9% | viability increase [3] -3.43% | viability [4] 98.3% | viability [5] 96.2% | inhibition [6] 2.37% | RAM network inhibition [7] 3.32%

CC(C)Cc1ccc(C#N)c(SCC(N)=O)n1
inactive: growth inhibition [1] -8.16% | growth inhibition [2] -9.82% | viability increase [3] -2.54% | viability [4] 97.2% | viability [5] 92.1% | inhibition [6] 2.18% | RAM network inhibition [7] 3.19%
